In the library only some 2.1% were active in any assay of this set; here they are far more common.
UBC9 SUMO inh – blocks human SUMOylation mediated by UBC9. HTRF SUMOylation assay, SAE1/SAE2 + UBC9, in vitro. inhibition, % at 35 µM. actives 0.36% (n = 290,000); in the data active = inhibition above about 50%, passing the limit was not always enough
Target sequence (P63279 whole entry, looked up): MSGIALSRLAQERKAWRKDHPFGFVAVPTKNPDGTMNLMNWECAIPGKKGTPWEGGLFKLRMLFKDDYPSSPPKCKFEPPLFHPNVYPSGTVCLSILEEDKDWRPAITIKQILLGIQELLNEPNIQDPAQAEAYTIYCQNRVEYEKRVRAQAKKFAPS
DNA FID counter-1 – fluorescent intercalator displacement, NS3 helicase counter-screen | DNA fluorescent intercalator displacement, fluorescence | inhibition, % at 7.9 µM | actives 0.17% (n = 290,000) | AID 1845;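 note: 0% = vehicle and 100% = reference compound; higher means more ethidium bromide displaced from hairpin DNA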
NS3 helicase inh – HCV NS3 helicase inhibition; NS3 helicase DNA unwinding, Cy5 molecular beacon fluorescence; inhibition, % at 10.9 µM; actives 0.56% (n = 290,000); AID 1800;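 active = inhibition above the mean of all tested compounds plus 3 SD, set per campaign, cut at about 35% in these data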;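 note: 0% = DMSO wells and 100% = thioflavine S control wells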
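System: HCV NS3 helicase fragment; control set: DMSO and thioflavine S; technique: Cy5 fluorescence at 0 and 60 min, beacon hairpin quenching; reagent: beacon DNA duplex substrate plus ATP; replicates: singlicate; schedule: 1 h reaction at 25 °C, ATP-initiated; medium: MOPS buffer pH 6.5 with MgCl2, DTT, Tween20, BSA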
VIM-2 inhibitor – blocks Pseudomonas aeruginosa VIM-2 metallo-beta-lactamase | AID 1527 | inhibition, % at 5.6 µM | purified VIM-2, nitrocefin hydrolysis, epi-absorbance fluorescence | actives 0.89% (n = 290,000);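 active = inhibition above the mean of all tested compounds plus 3 SD, cutoff set per screening run, cut at about 7.5% in these data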;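 note: red hydrolysis product quenches plate fluorescence so inhibitors raise well fluorescence; 0% = enzyme with DMSO and 100% = DMSO without enzyme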
IMP-1 inhibitor – blocks Pseudomonas aeruginosa IMP-1 metallo-beta-lactamase; inhibition, % at 5.6 µM; purified IMP-1, nitrocefin hydrolysis, epi-absorbance fluorescence; actives 0.45% (n = 290,000);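 active = inhibition above the mean plus 3 SD of all compounds in the same screening run, cut at about 4.5% in these data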;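 note: 0% = IMP-1 with DMSO and 100% = DMSO wells lacking enzyme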
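System: purified recombinant IMP-1 beta-lactamase. Medium: Zinc- and detergent-supplemented HEPES buffer, pH 7.1. Compound: one 5.6 µM dose […]. Schedule: 15 min preincubation plus 25 min reaction at 25 °C. Technique: Epi-absorbance fluorescence, 480 nm excitation, 530 nm emission.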
NS3 hel confirm – HCV NS3 helicase inhibition, confirmation assay; NS3 helicase DNA unwinding, Cy5 molecular beacon fluorescence; shares compounds with NS3 helicase inh; actives 31% (n = 1,600); AID 1943; inhibition, % at 10.9 µM;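 active = inhibition above the mean of all tested compounds plus 3 SD, cutoff set per campaign, cut at about 36% in these data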
DNA FID counter-2 – counter-screen for HCV NS3 helicase inhibitors: DNA intercalator displacement. shares compounds with NS3 helicase inh. inhibition, % at 7.9 µM. AID 1945. DNA fluorescent intercalator displacement, fluorescence. actives 4% (n = 1,600);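 note: 0% = vehicle and 100% = reference compound; higher means more displacement of ethidium bromide from the DNA hairpin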
FID counter DR – DNA intercalator displacement in dose response | shares compounds with NS3 helicase inh | fluorescent intercalator displacement from DNA, fluorescence | IC50, µM | 120 tested, under 10 active; call rule not given here
Numbers without * were called inactive; ? = inconclusive; . = no result given. Cut-off read from the data, not from the text of the source, unless noted: active = inhibition above about 37%; inactive = the rest.

SMILES	UBC9 SUMO inh	DNA FID counter-1	NS3 helicase inh	VIM-2 inhibitor	IMP-1 inhibitor	NS3 hel confirm	DNA FID counter-2	others
Nc1c(C(=O)NCC2CCCO2)sc2nc3c(c(-c4ccco4)c12)CC/C3=C\c1ccco1 (stereo not given)	?	9	51*	0	4	88*	19	FID counter DR=>79
Cc1ccc(C(=O)NC(C)C2CC3CCC2C3)c(C)c1 (stereo not given)	-8	-26	1	-4	-1	.	.
Cn1cc(/C=C2\SC(=O)N(c3ccccc3)C2=O)c2ccccc21	20	-2	9	-2	-2	.	.
N=C1S/C(=C\c2ccco2)C(=O)N1c1ccc2c(c1)OCO2	.	-15	40*	-1	-1	-20	2
O=S(=O)(c1cccs1)N1CN(Cc2ccc(F)cc2)c2nc3ccccc3nc21	22	-1	50*	1	-1	-20	-2
Cn1c2ccccc2c(=O)c2ccc(C#CC3(O)CCCCC3)cc21	5	-28	4	6	-3	.	.
Cn1c(-c2cccc([N+](=O)[O-])c2)cnc1NCc1ccc(C#N)cc1	11	11	-5	-1	0	.	.
O=C(C1=C(O)C(=O)N(CC2CCCO2)C1c1ccc(Cl)cc1Cl)c1ccco1 (stereo not given)	-8	-44	68*	-1	-1	-3	-21
Cc1ccc(-c2cc(C(=O)O)c3cc(Br)ccc3n2)s1	0	-22	38*	-1	-4	37*	-6
CC(CCc1ccco1)NC(=O)CCc1nnc2ccc(NCc3ccccc3Cl)nn12 (stereo not given)	4	-51	61*	-3	-2	4	-2
CC1CCCN(S(=O)(=O)c2ccc(C(=O)Nc3nnc(C4=COCCO4)o3)cc2)C1 (stereo not given)	10	-37	65*	-4	-2	-16	-30
Clc1ccccc1Cn1c(/C=C/c2ccco2)nc2ccccc21	49	-20	52*	1	-1	11	-23
O=C(NCCc1ccc(O)c(O)c1)C1COc2ccccc2O1 (stereo not given)	-7	-7	-1	1	-2	.	.
Cc1cc(C)n2nc(-c3ccc(Cl)cc3)cc2n1	-18	-20	1	0	-1	.	.
COc1ccc(-c2csc(NC(=O)c3ccccc3Br)c2C(=O)O)cc1	6	-9	41*	-2	-3	59*	-18
CN=c1scc(-c2ccc(F)cc2)n1/N=C/c1ccc(O)c(O)c1	4	-22	45*	-3	0	-21	8
O=C(Nc1ccccc1)[C@@H]1[C@@H]2C(=O)N(c3ccc(F)cc3)C(=O)[C@@H]2[C@H]2C=CC=NN21	12	-6	61*	3	1	-19	-7
CCn1cc(/C=C(\NC(=O)c2ccc(OC)c(OC)c2)C(=O)N2CCN(C)CC2)c2ccccc21	6	24	-7	-2	-4	.	.
O=c1c(O)cccc2cc(O)c(O)c(O)c12	?	-5	53*	5	7.7*	108*	13
O=c1[nH]c(=S)[nH]c2c1C(c1ccc(Br)cc1)c1c([nH]c(=S)[nH]c1=O)O2	80*	-1	43*	-7	-2	75*	5
COc1ccc(Br)cc1C1Nc2cccc3cccc(c23)N1	22	-6	97*	2	1	-28	27
O=C(N/N=C/c1ccncc1)c1cc2ccccc2cc1O	-10	-19	5	-3	-3	.	.
CCOC(=O)c1ccc(N2C(=O)C(O)=C(C(C)=O)C2c2ccc([N+](=O)[O-])cc2)cc1 (stereo not given)	-8	-30	45*	-1	-1	36*	-23
COC(=O)c1ccc(C2C(C(=O)c3cc4ccccc4o3)=C(O)C(=O)N2c2cc(C)on2)cc1 (stereo not given)	2	-23	51*	-2	-4	93*	-29
COc1cccc(NC(=O)NC2CCCc3ccccc32)c1 (stereo not given)	-15	-7	-9	-1	-2	.	.
SMILES	UBC9 SUMO inh	DNA FID counter-1	NS3 helicase inh	VIM-2 inhibitor	IMP-1 inhibitor	NS3 hel confirm	DNA FID counter-2	others
CC(C)(CO)NC(=O)c1ccc2c(c1)C(=O)c1ccccc1-2	4	-10	8	4	-2	.	.
COc1cc(SC)ccc1C(=O)Nc1ccc2ncccc2c1	-5	-29	-17	-1	-2	.	.
COc1cc(/C=C(\CC(=O)O)c2nc3ccccc3s2)cc(OC)c1O	28	-31	4	3	-3	.	.
Cc1cc(OCC(=O)NCCCN2CCCC2=O)c2c(C)c(C)c(=O)oc2c1	30	-27	2	5	-1	.	.
Cc1ccc(O)c(N/C=C/C(=O)c2ccc(F)cc2)c1	-11	-10	7	-1	-5	.	.
CCCOC(=O)C(C)n1cnc2scc(-c3ccc(C)cc3)c2c1=O (stereo not given)	-7	-27	-9	-2	-2	.	.
COc1ccc(CN2CCN(c3nc4ccccc4s3)CC2)cc1	-12	-14	23	0	1	.	.
CN1CCN(C(c2ccc(Br)cc2)c2cc(Cl)c3cccnc3c2O)CC1 (stereo not given)	-45	-7	40*	-4	-3	19	74*
Oc1ccc(/C=N/N(Cc2ccccc2)c2ccccc2)c(O)c1O	36	-29	71*	1	5.1*	-13	22
Cc1c(-c2nnc(SCC(=O)O)n2-c2ccccc2Br)nnn1-c1ccccc1	-5	-46	8	-2	-2	.	.
CCOC(=O)c1sc(N2C(=O)C(O)=C(C(=O)c3ccc(C)o3)C2c2cccc([N+](=O)[O-])c2)nc1C (stereo not given)	-3	-15	1	-2	-3	.	.
COc1cccc(-c2nc(CS(=O)(=O)CC(=O)N3CCCCC3)c(C)o2)c1	14	-36	10	-1	-3	.	.
CC(C)Cn1c(SCC(=O)c2ccc(Cl)s2)nnc1-c1ccco1	11	-33	39*	-2	-8	-24	-28
CCOC(=O)c1c(C)oc2c(F)c(F)c(F)c(F)c2c1=O	12	0	42*	-2	8.8*	4	26
O=C(Nc1ccccc1)c1ccc2nc(-c3ccco3)c(-c3ccco3)nc2c1	.	-1	46*	-3	-1	78*	53*
COc1ccc(CC2SC(N)=NC2=O)cc1 (stereo not given)	11	0	1	0	0	.	.
S=C(Nc1ccc(N2CCOCC2)cc1)Nc1ccc2nc(-c3ccco3)c(-c3ccco3)nc2c1	?	-19	55*	1	4	18	-4
